An excerpt weighted towards active compounds, which were near 2.7% of everything screened.
pPAFAH FP inh: pPAFAH (human) enzyme inhibition. 330,000 compounds, 1.5% hits. AID 463082. inhibition, % at 3.39 µM. recombinant pPAFAH, FP-rhodamine probe fluorescence polarization;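 active = inhibition above the mean inhibition across the screen plus 3 SD, cut at about 25% in these data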;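 note: inhibitors block binding of the rhodamine activity-based probe so polarization drops; 0% = enzyme with DMSO and 100% = wells lacking pPAFAH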
ARFGAP1 inhibitor: rat ARFGAP1 inhibition; Q62848; Arfgap1-stimulated ARF1 GTP hydrolysis, GDP FP detection; inhibition, % at 16.5 µM; 360,000 compounds, 0.26% hits;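 active = inhibition above a per-plate limit, mean inhibition of low control wells plus 3 SD, cut at about 25% in these data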;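 note: 0% = DMSO wells with enzyme and 100% = wells lacking Arfgap1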
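Assay system: Rat Arfgap1 GAP domain (His6, aa 1-136), purified enzyme | Buffer or medium: HEPES 25 mM pH 7.5, NaCl 150 mM, MgCl2, DTT | Schedule: GTP hydrolysis reaction 2 h at 25 °C | Signal: FP of antibody-bound GDP Alexa 633 tracer, ex 620/em 688 nm | Measure: Percent inhibition of Arfgap1-stimulated GTP hydrolysis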
PAFAH1B3 inh: blocks human PAF acetylhydrolase 1B catalytic subunit 3; AID 492972; recombinant PAFAH1B3, FP-rhodamine probe, fluorescence polarization; inhibition, % at 3.39 µM; Q15102; 340,000 compounds, 0.28% hits;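 active = inhibition above the screen-wide average of all tested compounds plus 3 SD, cut at about 25% in these data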;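 note: 0% = enzyme with DMSO only and 100% = wells lacking PAFAH1B3 protein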
Target sequence (Q15102 whole entry, looked up): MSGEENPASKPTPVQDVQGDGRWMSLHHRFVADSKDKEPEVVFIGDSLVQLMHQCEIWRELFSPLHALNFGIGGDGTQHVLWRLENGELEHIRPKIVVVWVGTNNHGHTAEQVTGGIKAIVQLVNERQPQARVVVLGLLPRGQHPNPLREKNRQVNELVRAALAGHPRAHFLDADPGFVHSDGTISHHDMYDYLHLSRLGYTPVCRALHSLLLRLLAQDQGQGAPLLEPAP
PAFAH2 FP inh: inhibitors of human PAFAH2; recombinant PAFAH2, FP-rhodamine activity probe, fluorescence polarization; inhibition, % at 3.39 µM; 340,000 compounds, 0.99% hits; AID 492956;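 active = inhibition above the mean over all tested compounds plus 3 SD, cut at about 30% in these data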;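 note: inhibitors block probe labeling of enzyme so polarization drops; 0% = enzyme with DMSO and 100% = wells lacking PAFAH2 protein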
ASAP1 GAP inh: blocks human ASAP1-stimulated Arf1 GTP hydrolysis; GDP FP detection; inhibition, % at 16.5 µM; 360,000 compounds, 0.19% hits; AID 624377; in the data active = inhibition above about 25%;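 note: 0% = vehicle with enzyme and substrate and 100% = no enzyme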
PAFAH1B2 FP inh: blocks human PAF acetylhydrolase 1b catalytic subunit 2 | recombinant PAFAH1B2, FP-rhodamine activity probe, fluorescence polarization | inhibition, % at 3.39 µM | 340,000 compounds, 1.2% hits | AID 492953;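 active = inhibition above the mean of all tested compounds plus 3 SD, cut at about 24% in these data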;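 note: 0% = enzyme with DMSO and 100% = wells lacking PAFAH1B2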
PAFAH1B3 confirm: confirmation of human PAFAH1B3 inhibitors; shares compounds with PAFAH1B3 inh; recombinant PAFAH1B3, FP-Rh activity-based probe, fluorescence polarization; inhibition, % at 3.39 µM; 390 compounds, 30% hits; AID 493032;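 active = average inhibition over triplicate runs above the hit cutoff set in the earlier primary screen, cut at about 25% in these data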;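 note: 0% = enzyme with DMSO and 100% = wells lacking PAFAH1B3 protein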
ASAP1 inh confirm: confirmation of human ASAP1 inhibitors. shares compounds with ASAP1 GAP inh. ASAP1-stimulated Arf1 GTPase, GDP fluorescence polarization. inhibition, % at 16.5 µM. 620 compounds, 37% hits. AID 624431;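 active = mean inhibition over triplicates exceeds the hit threshold derived for the earlier primary screening run, cut at about 25% in these data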
ARFGAP1 confirm: rat ARFGAP1 inhibition, confirmed | shares compounds with ARFGAP1 inhibitor | ARFGAP1-stimulated ARF1 GTP hydrolysis, GDP tracer FP | inhibition, % at 16.5 µM | 890 compounds, 30% hits;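 active = average inhibition over triplicates above the hit cutoff set in the earlier primary screen, cut at about 25% in these data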;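 note: 0% = Arfgap1 plus ARF1-GTP with DMSO and 100% = wells lacking Arfgap1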
Target sequence (Q62848 whole entry, looked up): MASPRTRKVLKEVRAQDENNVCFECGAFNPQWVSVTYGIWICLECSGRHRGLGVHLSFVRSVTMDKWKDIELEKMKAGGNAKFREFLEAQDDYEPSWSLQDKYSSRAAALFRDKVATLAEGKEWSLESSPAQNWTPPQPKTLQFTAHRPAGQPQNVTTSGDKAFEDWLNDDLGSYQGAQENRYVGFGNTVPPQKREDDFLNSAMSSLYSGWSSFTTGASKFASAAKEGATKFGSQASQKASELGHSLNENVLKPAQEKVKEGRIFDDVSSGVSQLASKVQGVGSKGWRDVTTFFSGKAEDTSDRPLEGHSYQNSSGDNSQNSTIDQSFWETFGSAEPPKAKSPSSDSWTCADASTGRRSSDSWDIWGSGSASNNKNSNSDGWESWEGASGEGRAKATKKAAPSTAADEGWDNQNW
Active calls of the source: *; / = no result shown; ! = a repeat was not active.

SMILES	pPAFAH FP inh	ARFGAP1 inhibitor	PAFAH1B3 inh	PAFAH2 FP inh	ASAP1 GAP inh	PAFAH1B2 FP inh	ASAP1 inh confirm	others
CC1=CC2=NC(=O)/C(=C\c3ccc(-c4cccc(Cl)c4)o3)C(=N)N2O1	-1	41*	-6	-19	58*	-10	87*	ARFGAP1 confirm=131*
COC(=O)CCC/C=C1/SCC(NC(=O)c2ccccc2)/C1=N/O (stereo not drawn)	20	8	6	-3	-2	1	/
C[C@@H]1CCCCO[C@@H](CN(C)Cc2ccc(C(=O)O)cc2)[C@@H](C)CN([C@H](C)CO)C(=O)c2cc(NS(C)(=O)=O)ccc2O1	/	15	/	/	16	/	/
Cc1ccc(NC2=C(N3CCCCC3)C(=O)c3ccccc3C2=O)cc1	-1	15	41*	29	28*	12	16	PAFAH1B3 confirm=17
COc1ccc2c(c1)CC=C1C2CCC2(C)C(=O)C(=NO)CC12 (stereo not drawn)	/	-4	33*	15	-20	19	/	PAFAH1B3 confirm=29*
O=C1C(N2CCOCC2)=C(n2nnc3ccccc32)C(=O)c2ccccc21	7	31*	51*	9	44*	22	10	PAFAH1B3 confirm=34*;ARFGAP1 confirm=3
Cc1ccc(S(=O)(=O)N2CCN(CC(=O)NC3CCCc4ccccc43)CC2)cc1C (stereo not drawn)	2	-10	2	9	-10	4	/
O=C1C=C(Nc2cccnc2)c2ccccc2C1=O	/	-7	53*	8	26*	8	12	PAFAH1B3 confirm=27*
CCOc1ccc(NC2=CC(=O)C(=O)c3ccccc32)cc1	/	8	49*	14	-12	15	/	PAFAH1B3 confirm=31*
CCC(=O)NC(c1cccs1)c1ccc2cccnc2c1O (stereo not drawn)	7	6	7	6	-8	9	/
C[n+]1c2cc(N)ccc2cc2ccc(N)cc21	/	25*!	33*	18	20	13	/	PAFAH1B3 confirm=28*!;ARFGAP1 confirm=3
CCN(CC)CCOC(=O)c1ccc(N/C=C(/C#N)c2nc(-c3ccc(OC)cc3)cs2)cc1	7	28*	0	-4	48*	-3	51*	ARFGAP1 confirm=55*
CCOC(=O)c1c(C)oc2c1c(C=NCc1ccccn1)c(O)c1ccccc12	/	0	56*	16	1	13	/	PAFAH1B3 confirm=17
N=C1/C(=C/c2ccc(-c3cccc(C(=O)O)c3)o2)C(=O)N=C2SC(CC(=O)N3CCOCC3)=NN12	14	-3	30*	14	-3	11	/	PAFAH1B3 confirm=17
CC1=NN(c2nc(-c3ccc(C)cc3)cs2)C(=O)C1N=Nc1ccccc1O (stereo not drawn)	17	13	/	/	-1	/	/
COc1ccc(NC(=O)COC(=O)c2cc(C)oc2C)cc1OC	4	2	2	6	0	6	/
O=C(C(=O)N1CCC(CNS(=O)(=O)c2cccc(C(F)(F)F)c2)CC1)c1cc2ccccc2o1	/	-1	/	/	-8	/	/
Cc1ccc(S(=O)(=O)C[C@@H]2OC[C@H](C)N2S(=O)(=O)c2ccc(C)cc2)cc1	/	2	/	/	0	/	/
O=c1cc[nH]c2c1ccc1c(=O)cc[nH]c12	12	10	31*	1	-2	9	/	PAFAH1B3 confirm=80*
C[C@@H]1ON(C)[C@H]2C[C@H]3c4[nH]c5cccc(-c6ccc7c(c6)OCO7)c5c4CCN3C(=O)[C@@H]12	/	4	/	/	7	/	/
N#Cc1c(NC(=O)c2ccc(Br)o2)n(-c2ccccc2)c2nc3ccccc3nc12	7	27*	65*	16	42*	17	20	PAFAH1B3 confirm=48*;ARFGAP1 confirm=-1
CCCNC(=O)C1(C)CCN(C(=O)c2oc3ccccc3c2C)C1 (stereo not drawn)	/	3	/	/	10	/	/
COCC(C)OC(=O)c1c(N)n(CC(C)C)c2nc3ccccc3nc12 (stereo not drawn)	1	14	35*	-13	6	0	/	PAFAH1B3 confirm=5
C[C@@H]1CCCCO[C@H](CN(C)C(=O)C2CCCCC2)[C@@H](C)CN([C@H](C)CO)C(=O)c2cc(NS(=O)(=O)c3cccs3)ccc2O1	/	3	/	/	-1	/	/
CC(Nc1cccc2ccccc12)C(=O)N/N=C/c1ccccn1 (stereo not drawn)	3	-3	36*	23	18	11	/	PAFAH1B3 confirm=11
SMILES	pPAFAH FP inh	ARFGAP1 inhibitor	PAFAH1B3 inh	PAFAH2 FP inh	ASAP1 GAP inh	PAFAH1B2 FP inh	ASAP1 inh confirm	others
CC(C(=O)Nc1cccnc1)N1C(=O)c2ccccc2C1=O (stereo not drawn)	0	2	3	13	5	2	/
CCN(CC)S(=O)(=O)c1cccc(NC(=O)COc2ncnc3sccc23)c1	4	10	0	-7	-1	2	/
CCN1CCN(Cc2ccc(NC(=O)c3cccc(-c4ccc5nc(NC(=O)C6CC6)sc5n4)c3)cc2C(F)(F)F)CC1	/	57*	/	/	27*	/	40*	ARFGAP1 confirm=51*
O=C(NCC1CCN(C(=O)C(=O)c2cc3ccccc3o2)CC1)c1ccc2c(c1)OCC2	/	9	/	/	0	/	/
CC(C)[C@H](NC(=O)c1ccccc1)C(=O)N1CCC[C@H]1C(=O)NCCc1ccccc1Cl	/	1	/	/	11	/	/
Cc1cccc(CCNC(=O)CNS(=O)(=O)c2ccc3nc(C)sc3c2)c1	3	-2	2	0	-6	5	/
COc1ccccc1NC1=C(N2CCCCC2)C(=O)c2ccccc2C1=O	-7	/	42*	13	/	7	/	PAFAH1B3 confirm=21
Cc1ccc(S(=O)(=O)N2CCCCC2)cc1NC(=O)COC(=O)c1cccc(O)c1	/	14	/	/	-1	/	/
COc1c(O)cc2oc(-c3ccc(O)cc3)cc(=O)c2c1O	8	-1	4	5	6	6	/
COc1ccc(C(=O)CC(=O)C(=O)Nc2cc(C)ccc2C)cc1	2	-12	10	-3	-12	2	/
CN(C)CCNC(=O)c1cccc(-c2cnc3c(NC=O)cc(/C=C/c4ccccc4)cn23)c1	/	34*	/	/	42*	/	37*	ARFGAP1 confirm=45*
CC1=C/C(=C(/c2cc(C)c(O)c(Br)c2)c2ccccc2S(=O)(=O)O)C=C(Br)C1=O	-4	38*	-25	-19	40*	-14	30*
C/C(=N\NC(=O)c1cc(-c2cccc([N+](=O)[O-])c2)n[nH]1)c1ccccc1O	19	54*	26*	-5	136*	6	150*	PAFAH1B3 confirm=14;ARFGAP1 confirm=152*
O=C(Nc1ccc(O)cc1)C1CC=CCC1 (stereo not drawn)	17	2	27*	26	11	13	/	PAFAH1B3 confirm=12
COC(=O)CSc1nnc2n(-c3ccc(OC)cc3)c(=O)c3c4c(sc3n12)CCCCC4	-3	62*	10	-1	39*	2	42*	ARFGAP1 confirm=75*
COC(=O)[C@@H](Cc1ccccc1)N[C@H](/C=C/c1ccccc1)[C@@H](O)Cc1ccccc1	/	21	/	/	8	/	/

From PubChem
